Measurements from ChEMBL document CHEMBL2157922, “Synthesis and antifungal activity of diverse C-2 pyridinyl and pyridinylvinyl substituted quinolines” (2012).

Tests used:
[1] = test system: Trichophyton mentagrophytes; assay: Antifungal activity against Trichophyton mentagrophytes ATCC 9972 after 48 hrs by broth microdilution technique; type: functional; settings: ATCC 9972, 48 h
Outline: (§1)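 Moulds and dermatophytes were run by CLSI broth microdilution in MOPS-buffered RPMI-1640 at pH 7.0. Aspergillus was incubated at 30 °C and dermatophytes at 28–30 °C, in a moist, dark chamber. MIC100, the lowest concentration with no visible growth, was read visually at a time set by growth of the control fungus.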

Cryptococcus neoformans [2] = assay: Antifungal activity against Cryptococcus neoformans ATCC 32264 at 31.2 ug/ml after 48 hrs; type: functional; settings: ATCC 32264, 48 h
Outline: (§2)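 C. neoformans was tested by 96-well RPMI-1640 microdilution, with DMSO-matched growth and sterility control wells. Plates were incubated 48 h at 30 °C in a moist, dark chamber and read at OD405. % inhibition = 100 − (CTW − SCW)/(GCW − SCW), in duplicate. For the clinical isolates, MIC80 and MIC50 are the lowest concentrations giving 80% and 50% inhibition.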

Aspergillus flavus = assay: Antifungal activity against Aspergillus flavus ATCC 9170 after 48 hrs by broth microdilution technique; type: functional; settings: ATCC 9170, 48 h; outline: as §1
Aspergillus fumigatus = assay: Antifungal activity against Aspergillus fumigatus ATCC 26934 after 48 hrs by broth microdilution technique; type: functional; settings: ATCC 26934, 48 h; outline: as §1
Candida albicans [3] = assay: Antifungal activity against Candida albicans CCC 125 after 48 hrs by broth microdilution technique; type: functional; settings: CCC 125, 48 h
Cryptococcus neoformans [4] = assay: Antifungal activity against Cryptococcus neoformans ATCC 32264 at 15.6 ug/ml after 48 hrs; type: functional; settings: ATCC 32264, 48 h; outline: as §2
Cryptococcus neoformans [5] = assay: Antifungal activity against Cryptococcus neoformans IM 983040 after 48 hrs by broth microdilution technique; type: functional; settings: IM 983040, 48 h; outline: as §2
Candida parapsilosis = assay: Antifungal activity against Candida parapsilosis CCC 124 after 48 hrs by broth microdilution technique; type: functional; settings: Lodderomyces parapsilosis, CCC 124, 48 h
Pichia kudriavzevii = assay: Antifungal activity against Candida krusei CCC 117 after 48 hrs by broth microdilution technique; type: functional; settings: CCC 117, 48 h
Cryptococcus neoformans [6] = assay: Antifungal activity against Cryptococcus neoformans IM 972751 after 48 hrs by broth microdilution technique; type: functional; settings: IM 972751, 48 h; outline: as §2
Cryptococcus neoformans [7] = assay: Antifungal activity against Cryptococcus neoformans ATCC 32264 after 48 hrs by broth microdilution technique; type: functional; settings: ATCC 32264, 48 h
Outline: (§3)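 Yeasts were tested by CLSI broth microdilution in RPMI-1640 buffered to pH 7.0 with MOPS, with compound from 250 down to 0.98 in DMSO stocks. Trays were held at 30 °C in a moist, dark chamber. MIC100, the lowest concentration giving total visual inhibition against the growth control, was read by eye at 48 h.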

Candida albicans [8] = assay: Antifungal activity against Candida albicans ATCC 10231 after 48 hrs by broth microdilution technique; type: functional; settings: ATCC 10231, 48 h; outline: as §3
Aspergillus niger = assay: Antifungal activity against Aspergillus niger ATCC 9029 after 48 hrs by broth microdilution technique; type: functional; settings: ATCC 9029, 48 h; outline: as §1
Candida albicans [9] = assay: Antifungal activity against Candida albicans CCC 129 after 48 hrs by broth microdilution technique; type: functional; settings: CCC 129, 48 h
Cryptococcus neoformans [10] = assay: Antifungal activity against Cryptococcus neoformans IM 983036 after 48 hrs by broth microdilution technique; type: functional; settings: IM 983036, 48 h; outline: as §2
Candida albicans [11] = assay: Antifungal activity against Candida albicans ATCC 10231 at 31.2 ug/ml after 24 hrs; type: functional; settings: ATCC 10231, 24 h
Outline: (§4)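 C. albicans was grown in 96-well RPMI-1640 broth microdilution with compound wells diluted from DMSO stocks. Growth wells with matched DMSO and sterility wells were included. After 24 h at 30 °C in a moist, dark chamber, OD405 was read. % inhibition = 100 − (CTW − SCW)/(GCW − SCW) OD, done in duplicate.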

Nannizzia gypsea = assay: Antifungal activity against Microsporum gypseum CCC 115 after 48 hrs by broth microdilution technique; type: functional; settings: CCC 115, 48 h; outline: as §1
Saccharomyces cerevisiae = assay: Antifungal activity against Saccharomyces cerevisiae ATCC 9763 after 48 hrs by broth microdilution technique; type: functional; settings: ATCC 9763, 48 h; outline: as §3
Trichophyton rubrum = assay: Antifungal activity against Trichophyton rubrum CCC 113 after 48 hrs by broth microdilution technique; type: functional; settings: CCC 113, 48 h
Nakaseomyces glabratus = assay: Antifungal activity against Candida glabrata CCC 115 after 48 hrs by broth microdilution technique; type: functional; settings: CCC 115, 48 h
Candida albicans [12] = assay: Antifungal activity against Candida albicans ATCC 10231 at 7.8 ug/ml after 24 hrs; type: functional; settings: ATCC 10231, 24 h; outline: as §4
Cryptococcus neoformans [13] = assay: Antifungal activity against Cryptococcus neoformans IM 972724 after 48 hrs by broth microdilution technique; type: functional; settings: IM 972724, 48 h; outline: as §2
Candida albicans [14] = assay: Antifungal activity against Candida albicans CCC 130 after 48 hrs by broth microdilution technique; type: functional; settings: CCC 130, 48 h
Candida albicans [15] = assay: Antifungal activity against Candida albicans ATCC 10231 at 15.6 ug/ml after 24 hrs; type: functional; settings: ATCC 10231, 24 h; outline: as §4
Cryptococcus neoformans [16] = assay: Antifungal activity against Cryptococcus neoformans IM 00319 after 48 hrs by broth microdilution technique; type: functional; settings: IM 00319, 48 h; outline: as §2
Candida albicans [17] = assay: Antifungal activity against Candida albicans CCC 127 after 48 hrs by broth microdilution technique; type: functional; settings: CCC 127, 48 h
Candida albicans [18] = assay: Antifungal activity against Candida albicans CCC 126 after 48 hrs by broth microdilution technique; type: functional; settings: CCC 126, 48 h
Candida tropicalis = assay: Antifungal activity against Candida tropicalis CCC 131 after 48 hrs by broth microdilution technique; type: functional; settings: CCC 131, 48 h
Candida albicans [19] = assay: Antifungal activity against Candida albicans CCC 128 after 48 hrs by broth microdilution technique; type: functional; settings: CCC 128, 48 h
Cryptococcus neoformans [20] = assay: Antifungal activity against Cryptococcus neoformans IM 042074 after 48 hrs by broth microdilution technique; type: functional; settings: IM 042074, 48 h; outline: as §2
Candida albicans [21] = assay: Antifungal activity against Candida albicans CCC 130 after 24 hrs by broth microdilution technique; settings: CCC 130, 24 h

c1ccc2nc(-c3ccncc3)ccc2c1
62.5 mg/L: MIC80 (Pichia kudriavzevii)
80%: inhibition at 31.2 µg/mL (Cryptococcus neoformans [2]) | inhibition at 15.6 µg/mL (Cryptococcus neoformans [4]) | inhibition at 31.2 µg/mL (Candida albicans [11]) | inhibition at 15.6 µg/mL (Candida albicans [15])
62 mg/L: MFC [1] | MIC [1] | MIC (Aspergillus flavus) | MIC (Aspergillus fumigatus) | MIC (Cryptococcus neoformans [7]) | MIC (Candida albicans [8]) | MIC (Aspergillus niger) | MFC (Nannizzia gypsea) | MIC (Nannizzia gypsea) | MIC (Saccharomyces cerevisiae) | MFC (Trichophyton rubrum) | MIC (Trichophyton rubrum)
7.8 mg/L: MIC50 (Cryptococcus neoformans [6]) | MIC50 (Candida albicans [8]) | MIC50 (Candida albicans [9]) | MIC50 (Cryptococcus neoformans [10]) | MIC50 (Candida albicans [17]) | MIC50 (Candida albicans [19])
50%: inhibition at 7.8 µg/mL (Candida albicans [12])
125 mg/L: MFC (Aspergillus flavus) | MFC (Aspergillus fumigatus) | MFC (Cryptococcus neoformans [7]) | MFC (Aspergillus niger)
250 mg/L: MFC (Candida albicans [8]) | MFC (Saccharomyces cerevisiae)
31.2 mg/L: MIC80 (Cryptococcus neoformans [5]) | MIC80 (Candida parapsilosis) | MIC50 (Pichia kudriavzevii) | MIC80 (Cryptococcus neoformans [6]) | MIC80 (Cryptococcus neoformans [10]) | MIC50 (Cryptococcus neoformans [13]) | MIC80 (Cryptococcus neoformans [13]) | MIC80 (Candida albicans [14]) | MIC50 (Cryptococcus neoformans [16]) | MIC80 (Cryptococcus neoformans [16]) | MIC80 (Candida albicans [18]) | MIC80 (Candida tropicalis) | MIC80 (Cryptococcus neoformans [20])
15.6 mg/L: MIC50 (Candida albicans [3]) | MIC80 (Candida albicans [3]) | MIC50 (Cryptococcus neoformans [5]) | MIC50 (Candida parapsilosis) | MIC50 (Cryptococcus neoformans [7]) | MIC80 (Cryptococcus neoformans [7]) | MIC80 (Candida albicans [8]) | MIC80 (Candida albicans [9]) | MIC50 (Nakaseomyces glabratus) | MIC80 (Nakaseomyces glabratus) | MIC80 (Candida albicans [17]) | MIC50 (Candida albicans [18]) | MIC50 (Candida tropicalis) | MIC80 (Candida albicans [19]) | MIC50 (Cryptococcus neoformans [20]) | MIC50 (Candida albicans [21])

C(=C\c1ccc2ccccc2n1)/c1ccncc1
31 mg/L: MIC [1] | MIC (Nannizzia gypsea) | MIC (Trichophyton rubrum)
62.5 mg/L: MIC80 (Nakaseomyces glabratus) | MIC80 (Candida tropicalis)
125 mg/L: MFC [1] | MIC (Aspergillus flavus) | MIC (Aspergillus fumigatus) | MFC (Cryptococcus neoformans [7]) | MIC (Aspergillus niger) | MFC (Nannizzia gypsea) | MFC (Trichophyton rubrum)
> 250 mg/L: MFC (Aspergillus niger)
7.8 mg/L: MIC50 (Candida albicans [3]) | MIC50 (Cryptococcus neoformans [5]) | MIC50 (Candida parapsilosis) | MIC50 (Candida albicans [8]) | MIC50 (Cryptococcus neoformans [10]) | MIC50 (Cryptococcus neoformans [13]) | MIC50 (Cryptococcus neoformans [16]) | MIC50 (Candida albicans [19]) | MIC50 (Candida albicans [21])
31.2 mg/L: MIC80 (Cryptococcus neoformans [5]) | MIC80 (Candida parapsilosis) | MIC80 (Pichia kudriavzevii) | MIC80 (Cryptococcus neoformans [6]) | MIC80 (Cryptococcus neoformans [7]) | MIC80 (Candida albicans [9]) | MIC80 (Cryptococcus neoformans [10]) | MIC50 (Nakaseomyces glabratus) | MIC80 (Cryptococcus neoformans [13]) | MIC80 (Cryptococcus neoformans [16]) | MIC80 (Candida albicans [18]) | MIC50 (Candida tropicalis) | MIC80 (Cryptococcus neoformans [20])
50%: inhibition at 7.8 µg/mL (Candida albicans [12])
62 mg/L: MIC (Cryptococcus neoformans [7]) | MIC (Candida albicans [8]) | MIC (Saccharomyces cerevisiae)
3.9 mg/L: MIC50 (Cryptococcus neoformans [6]) | MIC50 (Cryptococcus neoformans [20])
250 mg/L: MFC (Aspergillus flavus) | MFC (Aspergillus fumigatus) | MFC (Candida albicans [8]) | MFC (Saccharomyces cerevisiae)
80%: inhibition at 31.2 µg/mL (Cryptococcus neoformans [2]) | inhibition at 31.2 µg/mL (Candida albicans [11]) | inhibition at 15.6 µg/mL (Candida albicans [15])
15.6 mg/L: MIC80 (Candida albicans [3]) | MIC50 (Pichia kudriavzevii) | MIC50 (Cryptococcus neoformans [7]) | MIC80 (Candida albicans [8]) | MIC50 (Candida albicans [9]) | MIC80 (Candida albicans [14]) | MIC50 (Candida albicans [17]) | MIC80 (Candida albicans [17]) | MIC50 (Candida albicans [18]) | MIC80 (Candida albicans [19])
